# Assay results from PubChem BioAssay AID504354 (Broad Institute, 2011).
# Values without a mark were called inactive.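 Rule for the calls: active = curve reaches 10% of the strong reference activator's caspase signal at or below the top valid tested dose; inactive = signal moves in the opposite direction, or the rest.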
# Assay: apoptosis induction in non-primed human MEWO line – cell-based, luminescence, dry powder, set 2, counter-screen for A1 inhibitor project, dose response (AID 504354)
# Conditions: MEWO cells (unprimed), caspase-Glo luminescence, 3 h; at 16 µM; stronger effect = higher value
# In short: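 System: unprimed MEWO cell line expressing A1; Amount: 2500 cells/well; Medium: RPMI-1640 plus 10% FBS; Doses: pin-transferred compound; Schedule: 3 h compound treatment at 37 °C, 1 h reagent at RT; Detection: CaspaseGlo luminescence, reagent mixed 1:1 with 50 mM HEPES; Read-out basis: caspase activity from luminescent signal.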
smiles,measurement,value
C/C1=C/C(=O)O[C@@H]2C[C@@H](CC[C@H](C)/C=C\CC1)O[C@@](O)(C1CSC(=O)N1)C2 (stereo partly specified),caspase activation,2.23%
